Experiments:
Type in all cases: functional, cell-based
[1] = test system: HeLa; experiment: Cytotoxicity against human HeLa cells after 72 hrs by alamar blue assay
Procedure, shortened: (§1)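 Cells seeded at 800–1000 per well (20–25 cells/µL) and left overnight to attach. Compounds were diluted serially from 10 mM DMSO stocks and tested at 8 final concentrations, 50 to 0.39 µM, in triplicate for 72 h. Vehicle control was 0.5% DMSO. Alamar blue was added to 10% final and fluorescence read after 4 h (ex 530, em 560 nm). Viability was expressed as percent of vehicle, and IC50 taken as 50% kill versus control.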

[2] = test system: NCI-H157; experiment: Cytotoxicity against human NCI-H157 cells after 72 hrs by alamar blue assay; settings: NCI-H157, 72 h; procedure, shortened: as §1
[3] = test system: NCI-H1792; experiment: Cytotoxicity against human NCI-H1792 cells after 72 hrs by alamar blue assay; settings: NCI-H1792, 72 h; procedure, shortened: as §1
[4] = test system: M14; experiment: Cytotoxicity against human M14 cells after 72 hrs by alamar blue assay; settings: M14, 72 h; procedure, shortened: as §1
[5] = test system: HOP-62; experiment: Cytotoxicity against human HOP62 cells after 72 hrs by alamar blue assay; settings: HOP-62, 72 h; procedure, shortened: as §1
[6] = Cytotoxicity against human SKBR cells after 72 hrs by alamar blue assay; procedure, shortened: as §1
[7] = Cytotoxicity against human M4E cells after 72 hrs by alamar blue assay; procedure, shortened: as §1
[8] = test system: A549; experiment: Cytotoxicity against human A549 cells after 72 hrs by alamar blue assay; settings: A549, 72 h; procedure, shortened: as §1
[9] = test system: Calu-1; experiment: Cytotoxicity against human Calu1 cells after 72 hrs by alamar blue assay; settings: Calu-1, 72 h; procedure, shortened: as §1
[10] = test system: LOX IMVI; experiment: Cytotoxicity against human LOXIMVI cells after 72 hrs by alamar blue assay; procedure, shortened: as §1
[11] = test system: NCI-H460; experiment: Cytotoxicity against human H460 cells after 72 hrs by alamar blue assay; settings: NCI-H460, 72 h; procedure, shortened: as §1
[12] = test system: NCI-H1299; experiment: Cytotoxicity against human NCI-H1299 cells after 72 hrs by alamar blue assay; settings: NCI-H1299, 72 h; procedure, shortened: as §1
[13] = Cytotoxicity against human 292G cells after 72 hrs by alamar blue assay; procedure, shortened: as §1
[14] = Cytotoxicity against human H266 cells after 72 hrs by alamar blue assay; settings: H266, 72 h; procedure, shortened: as §1

Row | Structure (SMILES) | IC50 [1] | IC50 [2] | IC50 [3] | IC50 [4] | IC50 [5] | IC50 [6] | IC50 [7] | IC50 [8] | IC50 [9] | IC50 [10] | IC50 [11] | IC50 [12] | IC50 [13] | IC50 [14]
1 | COc1cc(/C=C/C(=O)OC(C)C)ccc1O | 31.1 µM | > 50 µM | > 50 µM | > 50 µM | > 50 µM | > 50 µM | > 50 µM | > 50 µM | > 50 µM | > 50 µM | > 50 µM | > 50 µM | > 50 µM | > 50 µM
2 | O=C(/C=C/c1ccc(OCCCCO[N+](=O)[O-])c(O)c1)OCCCCO[N+](=O)[O-] | 3.93 µM | > 50 µM | > 50 µM | > 50 µM | > 50 µM | 3.23 µM | > 50 µM | 0.41 µM | > 50 µM | > 50 µM | > 50 µM | > 50 µM | > 50 µM | > 50 µM
3 | O=C(/C=C/c1ccc(O)c(O)c1)OCCCO[N+](=O)[O-] | 3.11 µM | 4.34 µM | 18.1 µM | 24.8 µM | 10 µM | 5.77 µM | 20 µM | 10.8 µM | 10.7 µM | 18.9 µM | 3.31 µM | 8.03 µM | 13.5 µM | > 50 µM
4 | COc1cc(/C=C/C(=O)Oc2ccc(OCc3c(-c4ccccc4)no[n+]3[O-])cc2)ccc1O | 12.1 µM | 43.1 µM | 8.15 µM | > 50 µM | 30.4 µM | 11 µM | > 50 µM | 3.39 µM | 28.8 µM | > 50 µM | 15.8 µM | 28.5 µM | 31 µM | > 50 µM
5 | CCCCOC(=O)/C=C/c1ccc(O)c(O)c1 [BUTYL CAFFEATE] | 0.59 µM | 2.62 µM | 5.75 µM | 11.1 µM | 5.59 µM | 2.17 µM | 8.66 µM | 3.51 µM | 11.7 µM | 9.54 µM | 5.62 µM | 5.81 µM | 6.46 µM | 11.3 µM
6 | COc1cc(/C=C/C(=O)OCc2c(-c3ccccc3)no[n+]2[O-])ccc1O | 7.82 µM | 4.53 µM | 11.1 µM | 14 µM | 8.66 µM | 4.98 µM | 3.37 µM | 2.06 µM | 22.9 µM | 13.8 µM | 7.03 µM | 12.9 µM | 16.5 µM | 13.4 µM
7 | CC(C)COC(=O)/C=C/c1ccc(O)c(O)c1 | 4.7 µM | 8.55 µM | > 50 µM | > 50 µM | > 50 µM | 16.2 µM | 36.8 µM | 13.6 µM | > 50 µM | > 50 µM | 16 µM | 37.7 µM | 37.5 µM | > 50 µM
8 | O=C(/C=C/c1ccc(O)c(O)c1)OCc1c(-c2ccccc2)no[n+]1[O-] | 1.23 µM | > 50 µM | 3.78 µM | 12.5 µM | 6.12 µM | 0.7 µM | 12.9 µM | 2.71 µM | 7.68 µM | 13.3 µM | 2.54 µM | > 50 µM | 9.17 µM | 14.2 µM
9 | COC(=O)/C=C/c1ccc(O)c(OC)c1 | 5.55 µM | > 50 µM | > 50 µM | > 50 µM | > 50 µM | > 50 µM | > 50 µM | > 50 µM | > 50 µM | > 50 µM | > 50 µM | > 50 µM | > 50 µM | > 50 µM
10 | COC(=O)/C=C/c1ccc(O)c(O)c1 [METHYLCAFFEATE] | 3.77 µM | 6.25 µM | 6.09 µM | 8.86 µM | 3.86 µM | 5.15 µM | 8.89 µM | 7.54 µM | 5.5 µM | 21.8 µM | 14.8 µM | 3.53 µM | 3.11 µM | > 50 µM
11 | O=C(/C=C/c1ccc(O)c(O)c1)OC/C=C/CO[N+](=O)[O-] | 0.4 µM | 1.36 µM | 0.41 µM | 1.49 µM | 4.65 µM | 0.41 µM | 4.31 µM | 0.4 µM | 0.42 µM | 0.43 µM | 2.9 µM | 0.41 µM | 7.95 µM | 10.3 µM
12 | COc1cc(/C=C/C(=O)OCc2cccc(OCc3c(-c4ccccc4)no[n+]3[O-])c2)ccc1O | 5.64 µM | > 50 µM | > 50 µM | > 50 µM | > 50 µM | 4.18 µM | > 50 µM | > 50 µM | > 50 µM | > 50 µM | 29.4 µM | > 50 µM | > 50 µM | > 50 µM
13 | O=C(/C=C/c1ccc(OCCCO[N+](=O)[O-])c(O)c1)OCCCO[N+](=O)[O-] | > 50 µM | 5.71 µM | 6.61 µM | 8.96 µM | 10 µM | 4.81 µM | 14.1 µM | 0.69 µM | 12.5 µM | 6.94 µM | 9.58 µM | > 50 µM | 4.98 µM | > 50 µM
14 | CCCCCOC(=O)/C=C/c1ccc(O)c(O)c1 | 2.02 µM | 2.28 µM | 6.35 µM | 7.48 µM | 5.11 µM | 2.96 µM | 6.8 µM | 5.75 µM | 8.57 µM | 3.38 µM | 1.91 µM | 4.69 µM | 7.73 µM | 7.24 µM
15 | COc1cc(/C=C/C(=O)OCCCCCCO[N+](=O)[O-])ccc1OCCCCCCO[N+](=O)[O-] | > 50 µM | > 50 µM | > 50 µM | > 50 µM | > 50 µM | > 50 µM | > 50 µM | > 50 µM | 27.8 µM | > 50 µM | > 50 µM | > 50 µM | > 50 µM | > 50 µM

Reference: ChEMBL document CHEMBL2086326, “Biological activity evaluation and structure-activity relationships analysis of ferulic acid and caffeic acid derivatives for anticancer” (Bioorg Med Chem Lett, 2012)
